In data set [1] the test system is Rattus norvegicus. Put plainly: Local anesthetic activity in rat assessed as onset time at 1% administered as base by sciatic nerve block method. It is filed as functional. Summed up:
(§1)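 Rat sciatic nerve block. Solutions are dosed with concentration expressed as base, and the pH of each solution is recorded. Groups are typically 10 rats. Onset is given in min. Frequency is the number of rats blocked out of those tested. Duration is in min, as mean ± SD.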

Data set [2] in a line: Toxicity in iv dosed mouse. It is filed as organism-based. As to conditions: in vivo.
Data set [3] has as its system Rattus norvegicus. Put plainly: Local anesthetic activity in rat assessed as frequency at 1% administered as base by sciatic nerve block method. It is filed as functional, organism-based. Summed up: as §1
In data set [4] the test system is Rattus norvegicus. Put plainly: Local anesthetic activity in rat assessed as duration of action at 2% administered as base by sciatic nerve block method. It is filed as functional. Summed up:
as §1

The subject of data set [5] is Rattus norvegicus. Briefly: Local anesthetic activity in rat assessed as onset time at 2% administered as base by sciatic nerve block method. It is filed as functional. Summed up:
as §1

In data set [6] the test system is Rattus norvegicus. Put plainly: Local anesthetic activity in rat assessed as frequency at 2% administered as base by sciatic nerve block method. It is filed as functional, organism-based. Summed up:
as §1

Data set [7] deals with Rattus norvegicus. Briefly: Local anesthetic activity in rat assessed as duration of action at 1% administered as base by sciatic nerve block method. It is filed as functional. Summed up: as §1
In data set [8] the test system is Rattus norvegicus. Put plainly: Toxicity in rat at 2% administered as base after 30 mins. It is filed as organism-based. As to conditions: in vivo, 0.5 h.
The test system of data set [9] is Rattus norvegicus. Briefly: Toxicity in rat at 2% administered as base after 40 mins. As to conditions: in vivo. It is filed as organism-based.
Data set [10] deals with Rattus norvegicus. Briefly: Toxicity in rat at 2% administered as base after 25 mins. Particulars: in vivo. It is filed as organism-based.

In general, LD50 refers to the dose expected to kill half of the subjects tested. A high value points to a less toxic substance.

Active and inactive are the calls of the source. No cut-off for these calls is given here.

With `CCN1CCCC12C(=O)Nc1ccccc12` (configuration not stated), the Time was determined as 6 min with Rattus norvegicus [1], 107 min in the data set with Rattus norvegicus [4], 5 min in the data set with Rattus norvegicus [5] and 83 min in the data set on Rattus norvegicus [7]. Also, the 50% lethal dose (LD50) in data set [2] was 119 mg/kg. Besides, the outcome in the data set with Rattus norvegicus [3] and in the data set with Rattus norvegicus [6] was Active.
For `CCCN1CCCC2(C1)C(=O)Nc1ccccc12.O=S(=O)(O)O` (configuration not stated), the Time in the data set on Rattus norvegicus [1] was 6 min; in the data set on Rattus norvegicus [4], 95 min; in the data set on Rattus norvegicus [5], 4 min; in the data set with Rattus norvegicus [7], 75 min.
As to `CCCN1CCC2(C1)C(=O)Nc1ccccc12` (configuration not stated) [listing 1 of 2 here], the outcome with Rattus norvegicus [3] and with Rattus norvegicus [6] was Active.
Regarding `CCN1CCC2(C1)C(=O)Nc1c(C)cccc12` (configuration not stated) [listing 1 of 2 here], in [2], the LD50 came to 23 mg/kg.
On the same count and under the same terms, for `CCCN1CCC2(C1)C(=O)Nc1ccccc12` (configuration not stated) [listing 2 of 2 here] the value was 25 mg/kg.
As to `CCCN1CCCC2(C1)C(=O)Nc1ccccc12` (configuration not stated) [listing 1 of 2 here], the outcome in the data set with Rattus norvegicus [3] and with Rattus norvegicus [6] was Active.
`CCCN1CCC2(C1)C(=O)Nc1ccccc12.Cl` (configuration not stated): the Time is reported as 3 min in the data set on Rattus norvegicus [1], 78 min in the data set with Rattus norvegicus [4], 2 min in the data set with Rattus norvegicus [5] and 66 min in the data set with Rattus norvegicus [7].
With `CCCN1CCCC2(C1)C(=O)Nc1ccccc12` (configuration not stated) [listing 2 of 2 here], the LD50 in [2] was found to be 41 mg/kg.
In the case of `CN1CCC2(C1)C(=O)Nc1ccccc12` (configuration not stated), the Time is given as 11 min with Rattus norvegicus [1], 83 min with Rattus norvegicus [4], 6 min with Rattus norvegicus [5] and 56 min with Rattus norvegicus [7]. Also, the outcome in the data set on Rattus norvegicus [3] and in the data set on Rattus norvegicus [6] was Active.
Regarding `CN1CCCCC12C(=O)Nc1ccccc12` (configuration not stated), the Time stood at 5 min with Rattus norvegicus [1], 97 min in the data set on Rattus norvegicus [4], 3 min in the data set with Rattus norvegicus [5] and 81 min with Rattus norvegicus [7]. In data set [2], this compound displayed an LD50 of 97 mg/kg. The outcome in the data set with Rattus norvegicus [3] and in the data set with Rattus norvegicus [6] was Active.
Take `CCN1CCC2(CC1)C(=O)Nc1ccccc12`: the Time in the data set on Rattus norvegicus [1] amounted to 6 min; in the data set with Rattus norvegicus [4] it was 120 min; in the data set with Rattus norvegicus [5] it was 5 min; in the data set on Rattus norvegicus [7], 86 min. Besides, the LD50 in data set [2] worked out at 53 mg/kg. Further, the outcome with Rattus norvegicus [3] and in the data set on Rattus norvegicus [6] was Active.
Consider `CCN1CCC2(C1)C(=O)Nc1c(C)cccc12.Cl` (configuration not stated), for which the Time was 3 min with Rattus norvegicus [1], 2 min in the data set with Rattus norvegicus [5] and 93 min in the data set on Rattus norvegicus [7]. Also, the Activity entry in the data set with Rattus norvegicus [8] is given as “Toxic”.
With `CCN1CCC2(C1)C(=O)Nc1c(C)cccc12` (configuration not stated) [listing 2 of 2 here], the result with Rattus norvegicus [3] and with Rattus norvegicus [6] was Active.
Regarding `CCN(CC)CC(=O)Nc1c(C)cccc1C` [LIDOCAINE], the result in the data set with Rattus norvegicus [3] and in the data set on Rattus norvegicus [6] was Active. For the same compound, the Time with Rattus norvegicus [4] is given as 141 min; in the data set with Rattus norvegicus [5], 1 min.
Consider `CCN1CCC2(CC1)C(=O)Nc1c(C)cccc12`, for which the Time is on record as 3 min with Rattus norvegicus [1], 3 min in the data set on Rattus norvegicus [5] and 108 min in the data set on Rattus norvegicus [7]. Also, the Activity entry with Rattus norvegicus [9] and in the data set with Rattus norvegicus [10] was “Toxic” in each case. Also, the 50% lethal dose (LD50) in [2] was found to be 21 mg/kg. Further, the result in the data set with Rattus norvegicus [3] and with Rattus norvegicus [6] was Active.
With `CCN1CCC2(C1)C(=O)Nc1ccccc12` (configuration not stated), the Time in the data set with Rattus norvegicus [1] is 4 min; with Rattus norvegicus [4], 85 min; with Rattus norvegicus [5], 3 min; in the data set on Rattus norvegicus [7], 67 min. In addition, the LD50 in [2] is 38 mg/kg. The result in the data set with Rattus norvegicus [3] and with Rattus norvegicus [6] was Active.

The values are drawn from ChEMBL document CHEMBL3271956, “Oxindole-3-spiropyrrolidines and -piperidines. Synthesis and local anesthetic activity” (J Med Chem, 1976).
